Measured values published in the EternaBench riboswitch data.

Columns and labels:
MS2 coat protein [1] = assay: apparent Kd, MS2 coat protein; higher = weaker binding; RNA-MaP array; tryptophan 2.4 mM where present
Method in brief: (§1)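 The apparent Kd is the median of filtered binding-curve fits, one per cluster, to green signal normalised to red-channel RNA signal and control-cluster median Fmax. The clusters were on Illumina sequencing chips, and stalled E. coli RNA polymerase had transcribed the designs on them. Titration used SNAP-549-labelled MS2 coat protein from 0.7 or 1.5 nM, doubling to 3 µM, without and then with constant ligand, in 100 mM Tris-HCl pH 7.5, 80 mM KCl, 4 mM MgCl2, BSA, DTT, yeast tRNA and Tween-20.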

MS2 coat protein [2] = assay: apparent Kd, MS2 coat protein; higher = weaker binding; RNA-MaP array; theophylline 2 mM where present
Method in brief: as §1

[3] = designed as: ON switch for tryptophan, no ligand
[4] = ligand present: tryptophan, designed as: ON switch for tryptophan
[5] = designed as: OFF switch for tryptophan, no ligand
[6] = ligand present: tryptophan, designed as: OFF switch for tryptophan
[7] = designed as: ON switch for theophylline, no ligand
[8] = ligand present: theophylline, designed as: ON switch for theophylline
[9] = designed as: OFF switch for theophylline, no ligand
[10] = ligand present: theophylline, designed as: OFF switch for theophylline

## UAAGUUAGGGCGGCCGCCACUCGAACAUGAGGAUCACCCAUGUAAAUUAAUUAAAGGACAUGAAUGAGGACCGGGCCAAGUUAGA
MS2 coat protein [1]; [3]
  apparent Kd: 15.7 nM
MS2 coat protein [1]; [4]
  apparent Kd: 13.4 nM

## AAUUAUCAGUCGGCCGCCACUGACACAUGAGGAUCACCCAUGUAACAUGGGUAAAAUUAACUGAACAGGACCGGGACAAAGGCUA
MS2 coat protein [1]; [5]
  apparent Kd: 378 nM
MS2 coat protein [1]; [6]
  apparent Kd: 499 nM

## GGGAGAUAGGCGGCCGCCACUGAUUUUCAUAUAUAUAUAACAUGAGGAUCACCCAUGUAGAUAUACAGGACCGGGCCUAUUUUUU
MS2 coat protein [1]; [3]
  apparent Kd: 17.4 nM
MS2 coat protein [1]; [4]
  apparent Kd: 16.2 nM

## AAUUCAAUUUUCUUGAUGUAUUAUAUAUUUCGAGGACCGGUACGGCCGCCACUCGUUAAUUACAUGAGGAUCACCCAUGUUAGCU
MS2 coat protein [1]; [5]
  apparent Kd: 16.8 nM
MS2 coat protein [1]; [6]
  apparent Kd: 14 nM

## CCACUUUCUUUUAUCUUUCUUUCUUUGUUACGAGGACCGGUACGGCCGCCACUCGUGGUGUGUGGUACAUGAGGAUCACCCAUGU
MS2 coat protein [1]; [3]
  apparent Kd: 23.7 nM
MS2 coat protein [1]; [4]
  apparent Kd: 22.4 nM

## UCAUAAGUACCGGUCCUCAGAUCCUCAUGACGAGGACCGGUACGGCCGCCACUCGAAACAUGAGGAUCACCCAUGUAAUAACAUU
MS2 coat protein [1]; [5]
  apparent Kd: 20.9 nM
MS2 coat protein [1]; [6]
  apparent Kd: 18.5 nM

## CACGAAAGAUCGGCCGCCACUAACCUGUGUGUACUAGCACAUGAGGAUCACCCAUGUUCUUGCGUUAGGACCGGGAUUGAGCGUG
MS2 coat protein [1]; [5]
  apparent Kd: 23 nM
MS2 coat protein [1]; [6]
  apparent Kd: 21.7 nM

## GUUAUAUGAAAACAUAUAACAGUGGGUGAACGAGGACCGGUACGGCCGCCACUCGGACAUGAGGAUCACCCAUGUCCAUGUGAAA
MS2 coat protein [1]; [5]
  apparent Kd: 15.8 nM
MS2 coat protein [1]; [6]
  apparent Kd: 41.4 nM

## GUCCUCAUGACGGCCGCCACUACACAUGAGGAUCACCCAUGUAAUGAUCCCUUAAAUGAUAAUAGUAGGACCGGGUCACUGUAAG
MS2 coat protein [1]; [3]
  apparent Kd: 457 nM
MS2 coat protein [1]; [4]
  apparent Kd: 699 nM

## GUUUUAUACUCGGCCGCCACUGAGAGAGUCAUGUAAACAUGAGGAUCACCCAUGUAAUAUAUAUACAGGACCGGGAGUAGGGUAA
MS2 coat protein [1]; [5]
  apparent Kd: 12.9 nM
MS2 coat protein [1]; [6]
  apparent Kd: 15.4 nM

## ACACAAUACAUGAGGAUCACCCAUGUAAAACGAGGACCGGUACGGCCGCCACUCGAAUACAGGAAACCUCGGAAUAUUAAGUGAA
MS2 coat protein [1]; [5]
  apparent Kd: 51.8 nM
MS2 coat protein [1]; [6]
  apparent Kd: 38 nM

## UUCUACGGCGAUCUGGGUUUACCAGAUCGACGAGGACCGGUACGGCCGCCACUCGUGUUUCUUUAACAUGAGGAUCACCCAUGUA
MS2 coat protein [1]; [3]
  apparent Kd: 48 nM
MS2 coat protein [1]; [4]
  apparent Kd: 22.4 nM

## AUAAAUAAUAAAUAAGAUAAAAUGGGUGAACGAGGACCGGUACGGCCGCCACUCGGACAUGAGGAUCACCCAUGUCCAUGUGAAA
MS2 coat protein [1]; [5]
  apparent Kd: 20.2 nM
MS2 coat protein [1]; [6]
  apparent Kd: 27.6 nM

## AGACUGUAAAGUCUACCGGUCAACAAUAAUCGAGGACCGGUACGGCCGCCACUCGAUGUGAUAUACACAUGAGGAUCACCCAUGU
MS2 coat protein [1]; [3]
  apparent Kd: 16.2 nM
MS2 coat protein [1]; [4]
  apparent Kd: 15.5 nM

## CGAUCUUUCGAAAGAAGGAUCGAUUCUGAUACCAGAGACGAAAGUCUCCCUUGGCAGCAGUGCCAACAUGAGGAUCACCCAUGUA
MS2 coat protein [2]; [7]
  apparent Kd: 22.4 nM
MS2 coat protein [2]; [8]
  apparent Kd: 21.3 nM

## AUGUCAUUGGUGUAGCUGUGAAAUGGCGAUACCAGCGUGGAAACACGCCCUUGGCAGCGCCAAAACAUGAGGAUCACCCAUGUUA
MS2 coat protein [2]; [9]
  apparent Kd: 87.6 nM
MS2 coat protein [2]; [10]
  apparent Kd: 272 nM

## AUAAGUAUGUUUUCGUGUUUUAUUACAGAUACCAGACUAUACGUUGUCCCUUGGCAGCUGGAUUACAUGAGGAUCACCCAUGUUG
MS2 coat protein [2]; [9]
  apparent Kd: 23.1 nM
MS2 coat protein [2]; [10]
  apparent Kd: 53 nM

## ACAUCCAGGUUAAUCGUGGACAUGGUCGAUACCAGUAUUUUAAUCUACCCUUGGCAGCGACAUGAGGAUCACCCAUGUGCGAUGA
MS2 coat protein [2]; [9]
  apparent Kd: 14.3 nM
MS2 coat protein [2]; [10]
  apparent Kd: 31.4 nM

## AACUGGAAAAGUGAUACCAGAGACAUGAGGAUCACCCAUGUACAUGAGGAUCACCCAUGUCUCCCUUGGCAGCACAAAAGGGAGA
MS2 coat protein [2]; [9]
  apparent Kd: 30.6 nM
MS2 coat protein [2]; [10]
  apparent Kd: 64.8 nM

## GGGUAUGAUCCGGAUACCAGCGAACAUGAGGAUCACCCAUGUGACCUAAGAUAGGCUCUACGCCCUUGGCAGCCGCGAUCGCGUU
MS2 coat protein [2]; [7]
  apparent Kd: 24.8 nM
MS2 coat protein [2]; [8]
  apparent Kd: 16.1 nM

## GCACCAGGUACGGAUACCAGAGCAAGCCAAAUGAGUGAACAUGAGGAUCACCCAUGUUUGCUCCCUUGGCAGCCGUACCUGGUGC
MS2 coat protein [2]; [9]
  apparent Kd: 9.34 nM
MS2 coat protein [2]; [10]
  apparent Kd: 45.2 nM

## CAUACUUGAUCCUAUGAGCCUAUUUGUGAUACCAGCAUCUAAAUUUGCCCUUGGCAGCACUAACAUGAGGAUCACCCAUGUUAUA
MS2 coat protein [2]; [9]
  apparent Kd: 34.9 nM
MS2 coat protein [2]; [10]
  apparent Kd: 71.8 nM

## UUAGAUAUGACGGAUACCAGCGUGUUGUAGAACAUGAGGAUCACCCAUGUAGUGAUCGAGCGCCCUUGGCAGCUGGUAUGUUUGG
MS2 coat protein [2]; [7]
  apparent Kd: 179 nM
MS2 coat protein [2]; [8]
  apparent Kd: 482 nM

## ACUAGUUGUGCAGAUACCAGACAUGAGGAUCACCCAUGUUUGGGAUGUUCGCAUCUUCCUGUCCCUUGGCAGCUGUACAUCUAGA
MS2 coat protein [2]; [9]
  apparent Kd: 82.5 nM
MS2 coat protein [2]; [10]
  apparent Kd: 44.6 nM

## UCUUGGUCCGCAAGGACCGUGAGUUGCGAUACCAGCACGGUAACGUGCCCUUGGCAGCGCACAUGAGGAUCACCCAUGUGGUGUU
MS2 coat protein [2]; [9]
  apparent Kd: 281 nM
MS2 coat protein [2]; [10]
  apparent Kd: 318 nM

## AAAAUAAAUAAAACACGUAACAUGAAGGAUACCAGACAGGAAACUGUCCCUUGGCAGCCUCUACAUGAGGAUCACCCAUGUCGUG
MS2 coat protein [2]; [8]
  apparent Kd: 30.8 nM

## UAUUUGGUGCGCGAGCGUUGGAUAAUUGAUACCAGUGAAGAAGAGCGCCCUUGGCAGCGAAUCCUAACAUGAGGAUCACCCAUGU
MS2 coat protein [2]; [7]
  apparent Kd: 41 nM
MS2 coat protein [2]; [8]
  apparent Kd: 56.7 nM

## AGAUGCCACUGUGGAUAGCACGAUGCCGAUACCAGCUAGGAAACUAGCCCUUGGCAGCGGUACAUGAGGAUCACCCAUGUAUCCU
MS2 coat protein [2]; [10]
  apparent Kd: 75 nM

## AUUUAUUGUCGUGAUACCAGACAUACAUGAGGAUCACCCAUGUUAAGUAACAUUUUUUAGGUCCCUUGGCAGCACUUUUUAAUUA
MS2 coat protein [2]; [7]
  apparent Kd: 26.1 nM
MS2 coat protein [2]; [8]
  apparent Kd: 15.8 nM

## ACACAUGAGGAUCACCCAUGUCCAAUAGAUACCAGUGAUACGGUGCACCCUUGGCAGCUGUUACUGAGUGAUGGUUCCCUCGGAA
MS2 coat protein [2]; [7]
  apparent Kd: 67.6 nM
MS2 coat protein [2]; [8]
  apparent Kd: 97.1 nM

## UGUAUGUGAAGUGAUACCAGUCCAUAAACUGGAACAUGAGGAUCACCCAUGUAAUGGGUGGACCCUUGGCAGCACUUCUCAUACU
MS2 coat protein [2]; [7]
  apparent Kd: 122 nM
MS2 coat protein [2]; [8]
  apparent Kd: 136 nM

## AUUUUUCUAUCAGAUACCAGACAACUCCAAACAUGAGGAUCACCCAUGUAUUGGGUGUUCGUCCCUUGGCAGCUGUUAAUGUUAA
MS2 coat protein [2]; [7]
  apparent Kd: 16.9 nM
MS2 coat protein [2]; [8]
  apparent Kd: 9.41 nM

## CUUGGUAGAUCCUAGCUGCCAAGAGGUGAUACCAGCAUCGAAAGAUGCCCUUGGCAGCACCAACAUGAGGAUCACCCAUGUAAUA
MS2 coat protein [2]; [7]
  apparent Kd: 70.7 nM
MS2 coat protein [2]; [8]
  apparent Kd: 339 nM

## GCACCAGGUACGGAUACCAGAAUUUGCCAAUUGGGUGAACAUGAGGAUCACCCAUGUUAUUUCCCUUGGCAGCCGUACCUGGUGC
MS2 coat protein [2]; [9]
  apparent Kd: 8.75 nM
MS2 coat protein [2]; [10]
  apparent Kd: 15.9 nM

## AUAAGUAAUGUCUCGUGUAUUAUUACAGAUACCAGACUAUCCUAUGUCCCUUGGCAGCUGGAUUACAUGAGGAUCACCCAUGUUG
MS2 coat protein [2]; [9]
  apparent Kd: 23.2 nM
MS2 coat protein [2]; [10]
  apparent Kd: 27.5 nM

## CUAGGAAACUAGUAAGGGUGGUAUUGAGAUACCAGUACAGAAAUGUACCCUUGGCAGCUCACUGCAACAUGAGGAUCACCCAUGU
MS2 coat protein [2]; [9]
  apparent Kd: 24.1 nM
MS2 coat protein [2]; [10]
  apparent Kd: 55.9 nM

## ACAUGAGGAUCACCCAUGUGCCGUCUUGAUACCAGACGCGAAGUAGUCCCUUGGCAGCAACUACGUGACGGUCGCGCAUGUGUAG
MS2 coat protein [2]; [9]
  apparent Kd: 16.6 nM
MS2 coat protein [2]; [10]
  apparent Kd: 28.6 nM

## CGAAUACCAAUUGAUACCAGCAUGUUAACAUGAGGAUCACCCAUGUUAAGGAUAACAUAAUGCCCUUGGCAGCAACGUAAAUUCG
MS2 coat protein [2]; [7]
  apparent Kd: 22.9 nM
MS2 coat protein [2]; [8]
  apparent Kd: 13.5 nM

## GGAUAGAUAGGAGAUACCAGAUACAUAAACAUGAGGAUCACCCAUGUGUCUGCACUAAGUAUCCCUUGGCAGCUCGGAGAUCUGA
MS2 coat protein [2]; [7]
  apparent Kd: 17.6 nM
MS2 coat protein [2]; [8]
  apparent Kd: 15 nM

## AGAAUACAUGUUUUAAUACGGUUUACUGAUACCAGUGUAUCUAUUCACCCUUGGCAGCAGAGACAUGAGGAUCACCCAUGUAUUA
MS2 coat protein [2]; [9]
  apparent Kd: 38.8 nM
MS2 coat protein [2]; [10]
  apparent Kd: 55.2 nM
